These results are taken from ChEMBL document CHEMBL1833877, “Antinociceptive properties of bergenin” (J Nat Prod, 2011).

Data set [1] concerns Mus musculus. Nature of the data set: Antinociceptive activity against formalin-induced pain in mouse assessed as paw licking during early phase (0 to 10 mins) at 10 mg/kg, ip administered 40 mins before formalin challenge. Set-up: dose 10 mg/kg. The class given is functional, organism-based. The procedure, abridged: (§1)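 Mice were acclimated 30 min in an observation chamber, then given 20 μL of 2.5% formalin sc into the dorsal hind paw. Dosing was ip (2% DMSO/saline vehicle) 40 min beforehand. Time spent licking the injected paw was scored over 0–10 min and 10–60 min. n = 6/group, means ± SEM, ANOVA with Tukey.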

Data set [2] deals with Mus musculus. Nature of the data set: Antinociceptive activity in mouse assessed as inhibition of acetic acid-induced abdominal constrictions at 10 mg/kg, ip administered 40 mins before acetic acid challenge measured for 30 mins. Set-up: dose 10 mg/kg. The class given is functional, organism-based. The following applies: Abdomen. The essentials: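 Dosing was ip in 2% DMSO/saline 40 min before ip acetic acid (0.8% v/v, 10 mL/kg). Writhes (abdominal contraction with hind-limb stretching) were counted over 0–30 min. n = 6 mice/group, means ± SEM, ANOVA with Tukey.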

Data set [3] concerns Mus musculus. Nature of the data set: Antinociceptive activity against formalin-induced pain in mouse assessed as paw licking during late phase (10 to 60 mins) at 10 mg/kg, ip administered 40 mins before formalin challenge. In kind it is functional, organism-based. Set-up: dose 10 mg/kg. The procedure, abridged: as §1
Data set [4] deals with Mus musculus. Nature of the data set: Inhibition of TNF-alpha production in Freund's complete adjuvant-induced mouse at 2 mg/kg, ip administered 40 mins before CFA challenge measured after 2 hrs by ELISA. In kind it is functional, organism-based. Set-up: dose 2 mg/kg. The essentials:
(§2)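 CFA was given intraplantar, with ip dosing (2% DMSO/saline vehicle) 40 min earlier. At 2 h, paw skin was taken under terminal halothane anesthesia. Tissue was extracted (100 mg/mL PBS with 0.4 M NaCl, 0.05% Tween 20 and protease inhibitors) and centrifuged at 3000g for 10 min. Supernatant was assayed by mouse ELISA, in pg/mL. n = 6/group.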

Data set [5] relates to Mus musculus. Nature of the data set: Antinociceptive activity against Freund's complete adjuvant-induced paw inflammation in mouse assessed as reduction in paw edema at 2 mg/kg, ip administered 40 mins before CFA challenge measured after 6 hrs. The class given is functional, organism-based. More on the design: dose 2 mg/kg. The procedure, abridged:
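CFA (20 μL, 1 mg/mL heat-killed M. tuberculosis) was injected sc into the right hind plantar surface. Treatment was ip in 2% DMSO/saline 40 min before. Paw volume was read by plethysmometer before and after CFA, and edema taken as the volume difference (mm3/paw). n = 6 mice/group, means ± SEM, two-way ANOVA with Bonferroni.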

The test system of data set [6] is Mus musculus. Nature of the data set: Inhibition of IL1-beta production in Freund's complete adjuvant-induced mouse at 2 mg/kg, ip administered 40 mins before CFA challenge measured after 2 hrs by ELISA. The class given is functional, organism-based. Set-up: dose 2 mg/kg. The essentials:
as §2
Background: ELISA stands for enzyme-linked immunosorbent assay.

In data set [7] the test system is Mus musculus. Nature of the data set: Neurotoxicity in mouse assessed as effect on motor coordination by measuring reduced latency at 10 mg/kg, ip after 40 mins by rotarod test. In kind it is toxicity, organism-based. Set-up: dose 10 mg/kg, route intraperitoneal. The following applies: in vivo. The procedure, abridged: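 Rotarod: a 3 cm bar split into five compartments, turning at a constant 5 rpm. Male mice were placed on the rod 40 min after ip dosing (vehicle 2% DMSO in saline), and time on the rod was recorded up to 120 s. Result is mean time per group; n = 6, one-way ANOVA with Tukey's test.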
For orientation: Falling from the rotarod earlier than controls is read as motor impairment.

The test system of data set [8] is Mus musculus. Nature of the data set: Neurotoxicity in mouse assessed as effect on motor coordination at 10 mg/kg, ip after 40 mins by open field test. The class given is toxicity, organism-based. Set-up: dose 10 mg/kg, route intraperitoneal. The following applies: in vivo. The procedure, abridged: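 Male mice were dosed ip (vehicle 2% DMSO in saline). 40 min later each was placed alone in a 40 × 60 × 50 cm wooden box with the floor divided into 12 squares. Squares crossed with all four paws were counted over 3 min. n = 6 mice per group, means ± SEM, one-way ANOVA with Tukey's test.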

Structures are written as SMILES. Calls of active or inactive are those of the source. The calls are words filed in the database; no cut-off is given here.

Turning to `COc1ccc2c(c1)c(CC(=O)O)c(C)n2C(=O)c1ccc(Cl)cc1`, the result in the data set on Mus musculus [1], in the data set on Mus musculus [2] and in the data set with Mus musculus [3] was Active.

With `C[C@@H]1C[C@H]2[C@@H]3CCC4=CC(=O)C=C[C@]4(C)[C@@]3(F)[C@@H](O)C[C@]2(C)[C@@]1(O)C(=O)CO`, the inhibition result with Mus musculus [4] and in the data set with Mus musculus [6] was “Active” throughout. Moreover, the result in the data set with Mus musculus [5] was inactive.

With `CN1C(=O)CN=C(c2ccccc2)c2cc(Cl)ccc21` [DIAZEPAM], the Activity result with Mus musculus [7] and in the data set on Mus musculus [8] was “Toxic” in each case.
